Consider one protein from ChEMBL document CHEMBL1127319, “CNAD: a potent and specific inhibitor of alcohol dehydrogenase” (J Med Chem, 1994).

Substrate in the series: NC(=O)c1ccc[n+]([C@@H]2O[C@H](COP(=O)([O-])OP(=O)(O)OC[C@H]3O[C@@H](n4cnc5c(N)ncnc54)[C@H](O)[C@@H]3O)[C@@H](O)[C@H]2O)c1
Kind of series: Michaelis-Menten constant against mammalian liver alcohol dehydrogenase (ADH). Particulars: Equus caballus. Put shortly: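 NAD is varied and the A340 increase from NADH formation is monitored (ε 6.22 mM-1 cm-1). Buffers differ by enzyme: ADH in 0.1 M phosphate, pH 8.0, with ethanol 1.2 mM; GDH in 0.1 M phosphate, pH 7.0, with 10 μM EDTA; LDH and MDH in 0.05 M Tris-HCl, pH 9.0. At least duplicate.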

B1: Alcohol dehydrogenase 1A (Homo sapiens), P07327 (protein)
chain: MSTAGKVIKCKAAVLWELKKPFSIEEVEVAPPKAHEVRIKMVAVGICGTDDHVVSGTMVTPLPVILGHEAAGIVESVGEGVTTVKPGDKVIPLAIPQCGKCRICKNPESNYCLKNDVSNPQGTLQDGTSRFTCRRKPIHHFLGISTFSQYTVVDENAVAKIDAASPLEKVCLIGCGFSTGYGSAVNVAKVTPGSTCAVFGLGGVGLSAIMGCKAAGAARIIAVDINKDKFAKAKELGATECINPQDYKKPIQEVLKEMTDGGVDFSFEVIGRLDTMMASLLCCHEACGTSVIVGVPPDSQNLSMNPMLLLTGRTWKGAILGGFKSKECVPKLVADFMAKKFSLDALITHVLPFEKINEGFDLLHSGKSIRTILMF
For B1, the Km (usually the substrate concentration at which the rate is half of its maximum) was 25 µM.
